Experimental data taken from ChEMBL document CHEMBL1127313, “The discovery of sulfonamide endothelin antagonists and the development of the orally active ETA antagonist 5-(dimethylamino)-N-(3,4-dimethyl-5-isoxazolyl)-1-naphthalenesulf onamide” (J Med Chem, 1994).

Columns and labels:
[1] = test system: A10; assay: Ability to inhibit [125I]ET1 binding to vascular smooth muscle (vsm)- A10 cells; format: functional, cell-based; conditions: Rattus norvegicus
Procedure, shortened: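 Intact rat vsm-A10 cells: confluent cells scraped, pelleted, resuspended in PBS with 0.1% glucose and 0.1% BSA. Bound and free ligand separated by filtration; bound radioactivity counted by scintillation; IC50 reported.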

[2] = biological target: T1, Endothelin-1 receptor (Homo sapiens) (UniProt P25101); conditions: Oryctolagus cuniculus
T1 sequence (whole entry): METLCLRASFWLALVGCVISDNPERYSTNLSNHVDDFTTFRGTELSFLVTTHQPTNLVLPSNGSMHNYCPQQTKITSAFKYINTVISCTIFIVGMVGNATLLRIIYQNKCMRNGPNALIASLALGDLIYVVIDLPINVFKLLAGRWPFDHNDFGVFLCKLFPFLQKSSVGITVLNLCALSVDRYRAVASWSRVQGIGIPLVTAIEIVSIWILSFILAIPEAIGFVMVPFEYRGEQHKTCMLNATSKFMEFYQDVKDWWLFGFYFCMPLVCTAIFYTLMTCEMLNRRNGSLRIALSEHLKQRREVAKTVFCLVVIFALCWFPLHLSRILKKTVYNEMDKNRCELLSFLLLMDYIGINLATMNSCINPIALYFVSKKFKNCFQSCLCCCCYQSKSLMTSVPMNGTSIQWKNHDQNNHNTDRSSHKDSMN

[3] = test system: Rattus norvegicus; assay: Antihypertensive activity administered orally at […] was determined in vivo in rats; format: functional
Procedure, shortened: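 Uninephrectomized rats implanted with a DOCA pellet and given saline to drink develop hypertension. Single 100 µmol/kg oral dose in 5% NaHCO3 given at time 0, with a vehicle group. Mean arterial pressure followed over 24 h as % change from pre-dose control; mean ± SEM, n = 6 animals.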

Row | SMILES | IC50 [1] [µM] | other results
1 | CCCCCc1cc(NS(=O)(=O)c2ccc(N)cc2)on1 | > 32 | –
2 | Cc1noc(NS(=O)(=O)c2cccc3c(O)cccc23)c1C | – | K Bapp [2]: 100 µM
3 | Nc1ccc(S(=O)(=O)Nc2cc(-c3ccccc3)no2)cc1 | > 32 | –
4 | Cc1noc(NS(=O)(=O)c2cccc3c(N(C)C)cccc23)c1C [BMS-182874] | – | Mean arterial blood pressure [3]: 45.8 mmHg
